What all share (assay type): functional, cell-based
The test system of one experiment is A549. Briefly: Cytotoxicity against human A549 cells after 24 hrs by MTT assay. In outline: (§1)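 Human cancer cell lines from ATCC were seeded at 3000 cells per well and dosed 24 h after seeding across a range of concentrations. After 24 h of compound exposure, MTT was added and incubation continued another 24 h. Viability was read as absorbance at 570 nm and IC50 calculated. Paclitaxel was the positive control.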

Another experiment relates to Bel-7402. Briefly: Cytotoxicity against human Bel7402 cells after 24 hrs by MTT assay. Summed up:
as §1

Another experiment has as its system HCT-8. The experiment is described as follows: Cytotoxicity against human HCT8 cells after 24 hrs by MTT assay. In outline:
as §1

For another experiment, the system named is PC-3M. Briefly: (§2) Cytotoxicity against human PC3M cells after 24 hrs by MTT assay. Summed up: as §1
Experiment [1] can be described thus: as §2. The settings on record: PC-3M. In outline:
as §1

The record followed here is ChEMBL document CHEMBL1157057, “Iridoids and lignans from Valeriana jatamansi” (J Nat Prod, 2010).

The structures appear in SMILES notation.

On to `C=C(CO)[C@H]1C[C@H](O)[C@@](C)(O)[C@H]1CO`, for which the Activity result with A549, with Bel-7402, with HCT-8 and in the experiment with PC-3M was “Not toxic” throughout.

Turning to `C=C1[C@H]2OC(=O)[C@H]3[C@@H]1C[C@H](O)[C@@]3(C)O2`, the Activity entry with A549, with Bel-7402, in the experiment with HCT-8 and with PC-3M was “Not toxic” in each case.

`C=C(C=O)[C@@]1(O)C[C@H](OC(C)=O)C(CO)=C1C=O`: the Activity entry in the experiment with A549, with Bel-7402, in the experiment on HCT-8 and with PC-3M was “Not toxic” each time.

`C[C@]12O[C@@H]3OC(=O)[C@H]1[C@H](C[C@@H]2O)[C@H]3CO`: the Activity result in the experiment on A549, in the experiment with Bel-7402, in the experiment on HCT-8 and with PC-3M was “Not toxic” each time.

Take `C=C(C=O)[C@H]1C[C@H](O)[C@@](C)(O)[C@H]1C(=O)OC`: the Activity result with A549, in the experiment on Bel-7402, in the experiment with HCT-8 and in the experiment with PC-3M was “Not toxic” throughout.

Take `CO[C@H]1OC(=O)[C@H]2[C@@H]3C[C@H](O)[C@@]2(C)OC[C@H]13`: the Activity result with A549, in the experiment on Bel-7402, in the experiment on HCT-8 and in the experiment on PC-3M was “Not toxic” each time.

Take `C=C1[C@H]2O[C@@H](O)[C@H]3[C@@H]1C[C@H](O)[C@@]3(C)O2`: the Activity result in the experiment on A549, with Bel-7402, in the experiment on HCT-8 and in the experiment on PC-3M was “Not toxic” each time.

Take `COc1cc(C[C@H]2CO[C@H](c3ccc(O)c(OC)c3)[C@H]2COC(=O)CC(C)C)ccc1O` [(+)-9'-ISOVALEROXYLARICIRESINOL]: the Activity result in the experiment on A549 and in the experiment with Bel-7402 was “Not toxic” each time. Also, the IC50 in the experiment with HCT-8 (HCT-8, 24 h) was 5.3 µM; in experiment [1] it was 8.1 µM.

In the case of `C=C1CO[C@@]2(CO)C(CO)=CC[C@H]12`, the Activity entry with A549, in the experiment on Bel-7402, with HCT-8 and in the experiment with PC-3M was “Not toxic” throughout.

As for `C=C1[C@H]2OC[C@H]3[C@@H]1C[C@H](O)[C@@]3(C)O2`, the Activity entry in the experiment with A549, in the experiment on Bel-7402, in the experiment on HCT-8 and in the experiment with PC-3M was “Not toxic” in each case.

For `C[C@H]1COC(=O)[C@H]2[C@@H]1C[C@H](O)[C@@]2(C)O`, the Activity entry with A549, in the experiment with Bel-7402, with HCT-8 and in the experiment on PC-3M was “Not toxic” each time.

For the compound `C=C1COC(=O)[C@H]2[C@@H]1C[C@H](O)[C@@]2(C)O`, the Activity result with A549, in the experiment on Bel-7402, in the experiment on HCT-8 and in the experiment on PC-3M was “Not toxic” each time.

In the case of `C[C@@H]1COC(=O)[C@H]2[C@@H]1C[C@H](O)[C@@]2(C)O`, the Activity result in the experiment on A549, with Bel-7402, with HCT-8 and with PC-3M was “Not toxic” in each case.

`CO[C@@H]1O[C@]2(C)[C@@H](O)C[C@@H]3[C@H]1COC(=O)[C@@H]32`: the Activity result in the experiment on A549, in the experiment with Bel-7402, with HCT-8 and in the experiment with PC-3M was “Not toxic” throughout.
